Source: ChEMBL document CHEMBL1139083, “Discovery of 2-iminobenzimidazoles as a new class of trypanothione reductase inhibitor by high-throughput screening” (Bioorg Med Chem Lett, 2007)

Tests used:
[1] = Inhibition of Trypanosoma brucei rhodesiense trypanothione reductase
Summary of the method: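 Automated photometric TR assay adapted to 384-well format. The rate of TNB formation was followed continuously at 412 nm for 15 min at room temperature.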

[2] = tested on: Trypanosoma brucei rhodesiense; test: Inhibition of Trypanosoma brucei rhodesiense trypanothione reductase at 25 uM
[3] = molecular target: T1, Glutathione reductase, mitochondrial (Homo sapiens, UniProt P00390); test: Inhibition of human glutathione reductase
T1 sequence (P00390 whole entry): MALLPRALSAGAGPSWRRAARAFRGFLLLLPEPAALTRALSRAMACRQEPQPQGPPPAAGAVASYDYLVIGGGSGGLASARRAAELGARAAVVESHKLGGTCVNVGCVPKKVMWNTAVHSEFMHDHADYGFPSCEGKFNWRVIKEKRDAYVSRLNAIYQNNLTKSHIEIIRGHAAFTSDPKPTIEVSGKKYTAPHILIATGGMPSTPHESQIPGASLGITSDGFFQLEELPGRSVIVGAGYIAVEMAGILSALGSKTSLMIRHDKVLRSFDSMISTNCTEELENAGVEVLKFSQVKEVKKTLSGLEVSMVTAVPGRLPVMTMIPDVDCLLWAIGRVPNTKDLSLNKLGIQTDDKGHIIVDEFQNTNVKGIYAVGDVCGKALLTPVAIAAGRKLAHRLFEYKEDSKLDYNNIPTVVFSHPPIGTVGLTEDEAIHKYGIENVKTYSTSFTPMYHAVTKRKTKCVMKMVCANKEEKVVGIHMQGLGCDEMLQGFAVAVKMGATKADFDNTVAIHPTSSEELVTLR
Summary of the method: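 GR assay adapted from the TR screening protocol, using higher enzyme and G[S]₂ levels because of the higher K_m. The rate of TNB formation was recorded continuously at 412 nm over 15 min at room temperature.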

[4] = tested on: Trypanosoma brucei rhodesiense; test: Trypanocidal activity against Trypanosoma brucei rhodesiense; assay type: functional, organism-based
HT-29 = test: Cytotoxicity against human HT29 cells; assay type: functional, cell-based

Row | SMILES | IC50 [1] [µM] | also measured
1 | Cc1ccc(C(O)Cn2c(=N)n(CCN(C)C)c3ccccc32)cc1 (stereo unspecified) | 29 | 
2 | CCCCn1c(=N)n(CC(O)c2ccc(Br)cc2)c2ccccc21 (stereo unspecified) | > 100 | inhibition [2]: 42%
3 | CCN(CC)CCn1c(=N)n(CC(O)c2ccc(Cl)c(Cl)c2)c2ccccc21 (stereo unspecified) | 9 | 
4 | c1ccc(OCCNc2ccccc2NCCN2CCCCC2)cc1 | > 100 | 
5 | CCN(CC)CCn1c(=N)n(CCN(CC)CC)c2ccccc21 | 59 | 
6 | CCn1c(=N)n(CCOCCOCCn2c(=N)n(CC)c3ccccc32)c2ccccc21 | > 100 | 
7 | N=c1n(CCN2CCCCC2)c2ccccc2n1CC(O)c1ccc(Cl)c(Cl)c1 (stereo unspecified) | 4 | IC50 [3]: > 100 µM; IC50 [4]: 0.2 µM; IC50 (HT-29): 9 µM; Ki [1]: 3.6 µM
8 | N=c1n(CCOCCOCCn2c(=N)n(Cc3ccccc3)c3ccccc32)c2ccccc2n1Cc1ccccc1 | 4 | IC50 [3]: > 100 µM; IC50 [4]: 1.3 µM; IC50 (HT-29): 144 µM; Ki [1]: 1.9 µM
9 | CCN(CC)CCn1c(=N)n(CCOc2ccccc2)c2ccccc21 | 8 | 
10 | N=c1n(CCN2CCCCC2)c2ccccc2n1CC(O)COc1ccc(Cl)cc1Cl (stereo unspecified) | 5 | 
11 | N=c1n(Cc2ccccc2)c2ccccc2n1CC(O)c1ccc(Cl)cc1 (stereo unspecified) | > 100 | inhibition [2]: 32%
12 | N=c1n(CCN2CCCCC2)c2ccccc2n1CC(O)COc1ccccc1 (stereo unspecified) | 5 | 
13 | Cc1ccc(OCC(O)Cn2c(=N)n(CCN3CCOCC3)c3ccccc32)cc1 (stereo unspecified) | > 100 | 
14 | CCN(CC)CCn1c(=N)n(CC(=O)c2ccc(C)cc2)c2ccccc21 | 7 | inhibition [2]: 91%
15 | CCN(CC)CCn1c(=N)n(CC(=O)c2ccc(Cl)c(Cl)c2)c2ccccc21 | 10 | 
16 | Cc1ccc(C(O)Cn2c(=N)n(CCN3CCCCC3)c3ccccc32)cc1 (stereo unspecified) | 16 | 

Row | SMILES | IC50 [1] [µM] | also measured
17 | Cc1ccc(C(O)Cn2c(=N)n(CCCN(C)C)c3ccccc32)cc1 (stereo unspecified) | 35 | 
18 | CC(C)(C)C(O)Cn1c(=N)n(CCN2CCCCC2)c2ccccc21 (stereo unspecified) | > 100 | inhibition [2]: 66%
19 | COc1ccc(C(O)Cn2c(=N)n(CCN3CCCCC3)c3ccccc32)cc1 (stereo unspecified) | 24 | inhibition [2]: 85%
20 | CCN(CC)CCn1c(=N)n(CC(O)c2ccc(C)cc2)c2ccccc21 (stereo unspecified) | 19 | 
21 | N=c1n(CCN2CCOCC2)c2ccccc2n1CC(O)COc1ccccc1 (stereo unspecified) | > 100 | 
22 | N=c1n(CCOc2ccccc2)c2ccccc2n1CCN1CCCCC1 | 4 | 
23 | C=CCn1c(=N)n(CC(O)c2ccc(OCC)cc2)c2ccccc21 (stereo unspecified) | > 100 | inhibition [2]: 6%
24 | CN(C)CCn1c(=N)n(CC(O)c2ccc(Cl)c(Cl)c2)c2ccccc21 (stereo unspecified) | 10 | IC50 [3]: > 100 µM; IC50 [4]: 0.6 µM; IC50 (HT-29): 46 µM; Ki [1]: 5.4 µM; inhibition [2]: 92%
25 | N=c1n(CCCOc2ccccc2)c2ccccc2n1CCN1CCCCC1 | 7 | 
26 | CN1CCCC(n2c(=N)n(CCOc3ccccc3)c3ccccc32)C1 (stereo unspecified) | > 100 | 
27 | N=c1n(CCCCCOc2ccccc2)c2ccccc2n1CCN1CCCCC1 | 8 | 
28 | CC(=O)/N=c1/n(CCOc2ccccc2)c2ccccc2n1CCN1CCCCC1 | > 100 | 
29 | Cc1ccc(OCC(O)Cn2c(=N)n(CCN3CCCCC3)c3ccccc32)cc1 (stereo unspecified) | 9 | 
30 | CCN(CC)CCn1c(=N)n(CC(=O)c2ccc(-c3ccccc3)cc2)c2ccccc21 | 25 | 
31 | C=CCn1c(=N)n(CCN(CC)CC)c2ccccc21 | > 100 | inhibition [2]: 31%
